Screening results deposited in PubChem BioAssay by several laboratories.
Compounds with a hit are over-represented: about 3.1% of the library has one in this group of screens.
MPTP block: mitochondrial permeability transition pore inhibitors, primary screen, biochemical, isolated mouse mitochondria, absorbance; inhibition, % at 10 µM; AID 602449, 2012; 360,000 compounds, 1.4% hits; Ca2+ swelling absorbance, 30 min;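 active means inhibition of 50% or more, scaled per plate between neutral and stimulator controls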;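 further: 0% = DMSO wells given calcium and 100% = 1 mM EGTA wells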
V-ATPase pHluor: regulators of yeast V-ATPase proton pumping, primary screen, pHLuorin cytosolic pH fluorescence. S. cerevisiae. response, % at 10 µM. 350,000 compounds, 0.37% hits; in the data active means response mostly above about 7.3%, no sharp cut-off; inactive means mostly below about 5.4%; further: actives read high
aDG glyco act: activators of alpha-DG glycosylation, primary screen, uHTS, Pro5-aDG cells, AlphaScreen; alpha-DG glycosylation AlphaScreen (IIH6); 0% Pro5, 100% B10-LARGE cell signal; activation, % at 10 µM; 360,000 compounds, 0.22% hits; AID 624168, 2012;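 active means activation of at least 8% versus controls, or a plate z-score of at least 8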;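 further: Pro5 are CHO cells carrying HIG-tagged alpha-DG that lacks glycosylation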
ADAM17 inh: ADAM17 inhibitors, primary screen, biochemical, QFRET; inhibition, % at 6.95 µM; AID 720648, 2013; 370,000 compounds, 0.83% hits; recombinant ADAM17, EDANS/DABCYL FRET peptide cleavage; Disintegrin and metalloproteinase domain-containing protein 17 (Homo sapiens), P78536;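 active means inhibition above the mean of compounds lying between control limits plus 3 SD, set per campaign, cut at about 8.5% in these data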;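 further: 0% = DMSO-only wells as the low control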
ADAM10 inh: human ADAM10 inhibitors, primary screen, biochemical, QFRET, HTS; Disintegrin and metalloproteinase domain-containing protein 10 (Homo sapiens), O14672; recombinant ADAM10, EDANS/DABCYL FRET peptide cleavage, 3 h; 370,000 compounds, 0.62% hits; inhibition, % at 7 µM;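 active means inhibition above a per-campaign cutoff equal to the mean of compounds falling between control-based bounds plus 3 SD, cut at about 20% in these data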;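 further: 0% = DMSO wells while the 100% control is not disclosed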
Target sequence (O14672 214-748 limits assumed): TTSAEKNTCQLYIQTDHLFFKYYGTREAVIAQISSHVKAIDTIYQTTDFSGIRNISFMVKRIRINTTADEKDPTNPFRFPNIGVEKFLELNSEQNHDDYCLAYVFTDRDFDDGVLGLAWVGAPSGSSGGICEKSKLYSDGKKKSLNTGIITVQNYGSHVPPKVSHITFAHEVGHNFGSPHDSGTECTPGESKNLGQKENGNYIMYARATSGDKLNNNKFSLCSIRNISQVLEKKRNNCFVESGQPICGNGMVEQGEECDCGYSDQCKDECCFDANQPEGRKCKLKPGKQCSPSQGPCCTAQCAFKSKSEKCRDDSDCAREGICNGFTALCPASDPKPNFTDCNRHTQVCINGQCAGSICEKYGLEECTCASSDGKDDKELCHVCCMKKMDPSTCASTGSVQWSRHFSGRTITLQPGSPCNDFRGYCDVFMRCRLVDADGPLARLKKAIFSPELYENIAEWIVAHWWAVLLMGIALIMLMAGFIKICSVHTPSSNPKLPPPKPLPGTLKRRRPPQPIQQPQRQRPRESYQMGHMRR
Lipid droplet: inhibitors of hepatocyte lipid droplet formation, primary screen, imaging, high-throughput imaging, BODIPY stain | AML12 mouse hepatocytes, oleate lipid droplets | 240,000 compounds, 0.4% hits | inhibition, % at 6.5 µM;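 active means lipid droplet intensity inhibited by at least 50%, with more than 500 cells counted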
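System: AML12 hepatocytes (mouse). Probe or stimulus: oleic acid at 100 µM to induce lipid droplet formation. Times: overnight treatment with compound plus oleate. Detection: Image-based BODIPY and DAPI two-channel analysis. Evaluation: percent inhibition of filter-corrected integrated lipid droplet intensity per well.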
ADAM10 confirm: human ADAM10 inhibitors, confirmation, biochemical, QFRET, triplicate; 2,100 compounds, 1% hits; inhibition, % at 6.95 µM; shares compounds with ADAM10 inh; ADAM10 QFRET peptide cleavage, EDANS fluorescence;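 active means inhibition above about 20% chosen separately for each screening run, limit read from the data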;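 further: 0% = DMSO wells and 100% = marimastat wells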
ADAM17 counter: ADAM17 inhibitors, counter-screen for ADAM10 exosite inhibitor project, biochemical, QFRET, high throughput | 2,100 compounds, 0.5% hits | ADAM17 QFRET peptide cleavage, EDANS fluorescence | shares compounds with ADAM10 inh | AID 743214, 2013 | inhibition, % at 6.95 µM;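 active means mean triplicate inhibition above the solvent-only control wells' mean plus 3 SD, cut at about 12% in these data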;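 further: 0% = DMSO wells and 100% = marimastat wells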
Numbers without * were called inactive.

Screening C/C(CC(=O)Nc1ccc([N+](=O)[O-])cc1)=N/NC(=O)C1CC12CCC2 (stereo unspecified) returned MPTP block -1, V-ATPase pHluor 3, aDG glyco act 0, ADAM17 inh 8, ADAM10 inh 20*, Lipid droplet 4, ADAM10 confirm 2 and ADAM17 counter 0.
For CCCc1c(Cc2cccc(F)c2)ncn1CCc1ccccc1OC the results were ADAM17 inh -1, ADAM10 inh 46*, ADAM10 confirm 1 and ADAM17 counter 1.
O=C(Nc1cccc(C(=O)NC2CC2)c1)c1ccc(Cl)c(S(=O)(=O)N2CCOCC2)c1 was read as MPTP block 0, V-ATPase pHluor -4, aDG glyco act 0, ADAM17 inh -8 and ADAM10 inh -8.
`Cc1ccc(S(=O)(=O)Nc2ccc(Cl)cc2)cc1NC(=O)c1cc2c(s1)CCCC2` gave MPTP block 36, V-ATPase pHluor 2, aDG glyco act 0, ADAM17 inh 10*, ADAM10 inh 24*, Lipid droplet -14, ADAM10 confirm 17 and ADAM17 counter 4.
Screening O=C(CCc1ccccc1)N[C@H]1[C@H](OC(=O)c2ccco2)CCC[C@@]12C(=O)N(Cc1ccccc1)c1ccccc12 returned ADAM17 inh 6, ADAM10 inh 21*, ADAM10 confirm 4 and ADAM17 counter 2.
CC(=O)N(/N=C1\Sc2ccccc2C1=O)c1ccccc1C was read as MPTP block 3, V-ATPase pHluor 1, aDG glyco act 0, ADAM17 inh 2, ADAM10 inh 77*, ADAM10 confirm 1 and ADAM17 counter 1.
`CC(=O)N1CCc2cc(S(=O)(=O)NCCC(=O)N(C)C3CCCCC3)ccc21` gave ADAM17 inh -1 and ADAM10 inh -3.
Screening C[C@@H]1CCCCO[C@H](CN(C)C(=O)Nc2ccc(F)cc2)[C@@H](C)CN([C@H](C)CO)C(=O)c2cc(NC(=O)c3ccccc3)ccc2O1 returned MPTP block -2, V-ATPase pHluor -2, aDG glyco act 0, ADAM17 inh 3, ADAM10 inh 23*, ADAM10 confirm 3 and ADAM17 counter 0.
C[C@H]1[C@H](NC(=O)c2ccc(C(F)(F)F)cc2)CC[C@@]23CCCN2C(=O)CCC[C@@H]13 was read as ADAM17 inh 1 and ADAM10 inh 1.
`CC1CCCC(C)N1CC(O)COCC1COc2ccccc2O1` (stereo unspecified) gave MPTP block -2, V-ATPase pHluor 0, aDG glyco act 0, ADAM17 inh -1 and ADAM10 inh -12.
Screening O=S(=O)(c1cccc(C(F)(F)F)c1)N1CCC(CO)(CCCc2ccccc2)CC1 returned MPTP block 2, V-ATPase pHluor -7, aDG glyco act 0, ADAM17 inh 8, ADAM10 inh 22*, Lipid droplet -14, ADAM10 confirm 1 and ADAM17 counter 1.
For C[C@H]1CCCCO[C@H](CN(C)C(=O)Nc2ccc(F)cc2)[C@@H](C)CN([C@@H](C)CO)C(=O)c2cc(NC(=O)Nc3ccc4c(c3)OCO4)ccc2O1 the results were MPTP block 1, V-ATPase pHluor -1, aDG glyco act 0, ADAM17 inh 8, ADAM10 inh 23*, ADAM10 confirm 10 and ADAM17 counter 3.
Screening O=C(CSc1cn[nH]n1)Nc1nc2ccccc2s1 returned MPTP block 0, V-ATPase pHluor -1, aDG glyco act 0, ADAM17 inh 2, ADAM10 inh 20*, Lipid droplet -3, ADAM10 confirm 1 and ADAM17 counter 0.
